Measurements as given in ChEMBL document CHEMBL4431310, “Characterization and in vitro activity of a branched peptide boronic acid that interacts with HIV-1 RRE RNA” (Bioorg Med Chem, 2016).
Activity calls are given as the source filed them. The rule behind the calls is not given here. *1 amine or outer side, *2 acyl side, *3 side chain or, on linkers, in order; H or OH if unused. Where a SMILES comes first, the peptide text is derived from it. Side-chain parts run from the residue outwards. [ ]: non-standard residue; d: D form. The star is where a group is joined. X4 = NCCCC[C@H](NC(=O)[C@@H](N)CCCCNC(=O)c1ccc(B(O)O)cc1)C(=O)N[C@@H](Cc1ccc(B(O)O)cc1)C(=O)*; X1 = N[C@@H](Cc1ccc(B(O)O)cc1)C(=O)N[C@@H](Cc1ccc(O)cc1)C(=O)N[C@@H](Cc1ccc(B(O)O)cc1)C(=O)*; X2 = NCCCC[C@H](NC(=O)[C@@H](N)CCCCN)C(=O)N[C@@H](CCCCNC(=O)c1ccc(B(O)O)cc1)C(=O)*; X3 = NCCCC[C@H](N)C(=O)N[C@@H](CCCCNC(=O)c1ccc(B(O)O)cc1)C(=O)*; Phe(4-B(OH)2) = N[C@@H](Cc1ccc(B(O)O)cc1)C(=O)O; Benzoyl(4-B(OH)2) = O=C(c1ccc(B(O)O)cc1)*; εLys = N[C@@H](CCCCN[*:1])C(=O)[*:2]

Columns and labels:
[1] = test system: Human immunodeficiency virus 1; experiment: Antiviral activity against HIV-1 NL4-3 infected in human U87 cells expressing CD4.CXCR4 assessed as inhibition of p24 production at 10 uM measured after 4 days by p24 ELISA; assay type: functional, organism-based
[2] = test system: Human immunodeficiency virus 1; experiment: Antiviral activity against HIV-1 NL4-3 infected monkey 5BD.1 cells assessed as reduction in p24 production at 10 uM measured over 24 hrs by p24 ELISA; assay type: functional
[3] = target: Rev responsive element (RRE) RNA; experiment: Binding affinity to HIV-1 RRE 2B RNA measured after 4 hrs by dot blot assay; assay type: nucleic-acid assay, Human immunodeficiency virus 1
Summary of the method: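 RNA at 0.4 nM titrated with peptide 0.001–100 µM for 4 h at rt, filtered through nitrocellulose, washed twice, imaged by phosphorimaging. Kd from four-parameter logistic fit of densitometry; triplicate, SD reported.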

[4] = test system: Human immunodeficiency virus 1; experiment: Antiviral activity against HIV-1 NL4-3 infected in human U87 cells expressing CD4.CXCR4 assessed as inhibition of p24 production at 100 uM measured after 4 days by p24 ELISA; assay type: functional, organism-based
[5] = test system: HeLa; experiment: Cytotoxicity in human HeLa cells assessed as cell viability at 100 nM to 10 uM measured over 24 hrs by MTT assay; assay type: cell-based; conditions: 0.1 µM
[6] = test system: Rev responsive element (RRE) RNA; experiment: Selectivity ratio of Kd for HIV-1 RRE 2B RNA to Kd for HIV-1 RRE 2B RNA in presence of 1000-fold excess tRNA; assay type: nucleic-acid assay; conditions: Human immunodeficiency virus 1
[7] = test system: Rev responsive element (RRE) RNA; experiment: Binding affinity to HIV-1 RRE 2B RNA assessed as protection against RNase T1-mediated RRE 2B cleavage at G10 and G11 preincubated for 4 hrs followed by addition of RNase T1 at 20 uM measured after 1 hr by nuclease protection assay; assay type: nucleic-acid assay; conditions: Human immunodeficiency virus 1
Summary of the method: (§1)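 5'-32P-labeled RRE IIB (10 nM) mixed with unlabeled RRE IIB (200 nM), heated to 95 °C for 3 min and snap-cooled. Incubated with peptide (up to 20 µM) on ice for 4 h in 10 mM Tris pH 7, 100 mM KCl, 10 mM MgCl2. Digested on ice with RNase V1 (0.002 U, 10 min), RNase T1 (1 U, 1 h) or RNase A (20 ng, 1 h). Stopped with inactivation/precipitation buffer, run on 12% urea PAGE, read by autoradiography against an alkaline hydrolysis ladder.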

[8] = test system: Human immunodeficiency virus 1; experiment: Antiviral activity against HIV-1 NL4-3 infected in human U87 cells expressing CD4.CXCR4 assessed as inhibition of p24 production measured after 4 days by p24 ELISA; assay type: functional, organism-based
[9] = Toxicity against human U87 cells expressing CD4.CXCR4 assessed as cell viability at 10 uM measured after 24 hrs by MTT assay; assay type: cell-based, U-87MG ATCC; conditions: read-out: Activity
[10] = target: Rev responsive element (RRE) RNA; experiment: Binding affinity to HIV-1 RRE 2B RNA in presence of 1000-fold excess tRNA; assay type: nucleic-acid assay, Human immunodeficiency virus 1
[11] = target: Rev responsive element (RRE) RNA; experiment: Binding affinity to HIV-1 RRE 2B RNA measured after 4 hrs by EMSA; assay type: nucleic-acid assay, Human immunodeficiency virus 1
[12] = Binding affinity to HIV-1 TAR RNA; design: species or system Human immunodeficiency virus 1
[13] = test system: Rev responsive element (RRE) RNA; experiment: Binding affinity to HIV-1 RRE 2B RNA assessed as protection against RNase A-mediated RRE 2B cleavage at C21 and U24 preincubated for 4 hrs followed by addition of RNase A measured up to 20 uM after 1 hr by nuclease protection assay; assay type: nucleic-acid assay; conditions: Human immunodeficiency virus 1; summary of the method: as §1
[14] = test system: Rev responsive element (RRE) RNA; experiment: Binding affinity to HIV-1 RRE 2B RNA assessed as protection against RNase A-mediated RRE 2B cleavage at C33 of loop B preincubated for 4 hrs followed by addition of RNase A at 20 uM measured after 1 hr by nuclease protection assay; assay type: nucleic-acid assay; conditions: Human immunodeficiency virus 1; summary of the method: as §1
[15] = test system: Rev responsive element (RRE) RNA; experiment: Binding affinity to HIV-1 RRE 2B RNA assessed as protection against RNase T1-mediated RRE 2B cleavage preincubated for 4 hrs followed by addition of RNase T1 measured up to 20 uM after 1 hr by nuclease protection assay; assay type: nucleic-acid assay; conditions: Human immunodeficiency virus 1; summary of the method: as §1
[16] = test system: Rev responsive element (RRE) RNA; experiment: Binding affinity to HIV-1 RRE 2B RNA assessed as protection against RNase V1-mediated RRE 2B cleavage at G17 and C18 preincubated for 4 hrs followed by addition of RNase V1 measured after 10 mins by nuclease protection assay; assay type: nucleic-acid assay; conditions: Human immunodeficiency virus 1; summary of the method: as §1
[17] = test system: Rev responsive element (RRE) RNA; experiment: Binding affinity to HIV-1 RRE 2B RNA assessed as protection against RNase A-mediated RRE 2B cleavage at U9 and G34 preincubated for 4 hrs followed by addition of RNase A at 20 uM measured after 1 hr by nuclease protection assay; assay type: nucleic-acid assay; conditions: Human immunodeficiency virus 1; summary of the method: as §1

Structure (SMILES) | Kd [3] [µM] | inhibition [1] | inhibition [2] | other results
CC(C)C[C@H](NC(=O)[C@H](CCCCN)NC(=O)[C@H](CCCCNC(=O)[C@H](CCCCN)NC(=O)[C@H](CCCCNC(=O)c1ccc(B(O)O)cc1)NC(=O)[C@@H](N)CCCCN)NC(=O)[C@H](CCCCN)NC(=O)[C@H](CCCCNC(=O)c1ccc(B(O)O)cc1)NC(=O)[C@@H](N)CCCCN)C(=O)N[C@@H](CCCCN)C(=O)N[C@@H](Cc1ccc(O)cc1)C(=O)O (H-KK(Benzoyl(4-B(OH)2))KK([Lys-X3])KLKY-OH) | 58.4 | inactive | Active | 
CCc1c(C)nc2sc(C(N)=O)c(N)c2c1C |  |  | Active | 
C[C@@H](O)[C@H](NC(=O)[C@@H]1CCCN1C(=O)[C@H](CCCCNC(=O)[C@H](CCCCN)NC(=O)[C@H](Cc1ccc(O)cc1)NC(=O)[C@@H](N)Cc1c[nH]c2ccccc12)NC(=O)[C@H](CCCCN)NC(=O)[C@H](Cc1ccc(O)cc1)NC(=O)[C@@H](N)Cc1c[nH]c2ccccc12)C(=O)N[C@@H](Cc1c[nH]c2ccccc12)C(=O)N[C@@H](Cc1ccc(O)cc1)C(=O)O (H-WYKK([Lys-Tyr-Trp])PTWY-OH) | 28.5 | inactive | Active | 
Nc1ccn([C@@H]2CS[C@H](CO)O2)c(=O)n1 |  | Active |  | inhibition [4]: Active
Cc1cn([C@H]2C[C@H](N=[N+]=[N-])[C@@H](CO)O2)c(=O)[nH]c1=O |  | Active |  | inhibition [4]: Active
NCCCC[C@H](NC(=O)[C@H](Cc1ccc(O)cc1)NC(=O)[C@@H](N)CCCCNC(=O)c1ccc(B(O)O)cc1)C(=O)NCCCC[C@H](NC(=O)[C@H](CCCCN)NC(=O)[C@H](Cc1ccc(O)cc1)NC(=O)[C@@H](N)CCCCNC(=O)c1ccc(B(O)O)cc1)C(=O)N[C@@H](Cc1cnc[nH]1)C(=O)N[C@@H](CCCCN)C(=O)N[C@@H](CCCCN)C(=O)N[C@@H](Cc1ccc(O)cc1)C(=O)O (H-K(Benzoyl(4-B(OH)2))YKK([Lys-Tyr-εLys-Benzoyl(4-B(OH)2)])HKKY-OH) | 86.5 | inactive | Active | 

Second part, led by results:

Kd [3] [µM] | Structure (SMILES) | inhibition [1] | inhibition [2] | other results
27.2 | NCCCC[C@H](NC(=O)[C@H](CCCCN)NC(=O)[C@H](CCCCNC(=O)[C@H](Cc1ccccc1)NC(=O)[C@H](CCCCNC(=O)c1ccc(B(O)O)cc1)NC(=O)[C@@H](N)CCCCN)NC(=O)[C@H](Cc1ccccc1)NC(=O)[C@H](CCCCNC(=O)c1ccc(B(O)O)cc1)NC(=O)[C@@H](N)CCCCN)C(=O)N[C@@H](Cc1c[nH]c2ccccc12)C(=O)N[C@@H](Cc1ccc(O)cc1)C(=O)O (H-KK(Benzoyl(4-B(OH)2))FK([Phe-X3])KKWY-OH) | inactive | Active | 
1.4 | NCCCC[C@H](NC(=O)[C@H](CCCCN)NC(=O)[C@@H](N)Cc1c[nH]c2ccccc12)C(=O)NCCCC[C@H](NC(=O)[C@H](CCCCN)NC(=O)[C@H](CCCCN)NC(=O)[C@@H](N)Cc1c[nH]c2ccccc12)C(=O)N[C@@H](CCCCNC(=O)c1ccc(B(O)O)cc1)C(=O)N[C@@H](Cc1ccc(O)cc1)C(=O)N[C@@H](Cc1c[nH]c2ccccc12)C(=O)N[C@@H](Cc1ccc(O)cc1)C(=O)O (H-WKKK([Lys-Lys-Trp])K(Benzoyl(4-B(OH)2))YWY-OH) | inactive | Active | 
> 100 | N[C@@H](Cc1ccc(B(O)O)cc1)C(=O)N[C@@H](Cc1ccc(O)cc1)C(=O)N[C@@H](Cc1ccc(B(O)O)cc1)C(=O)NCCCC[C@H](NC(=O)[C@H](Cc1ccc(B(O)O)cc1)NC(=O)[C@H](Cc1ccc(O)cc1)NC(=O)[C@@H](N)Cc1ccc(B(O)O)cc1)C(=O)O |  |  | 
27.2 | NCCCC[C@H](NC(=O)[C@H](CC(N)=O)NC(=O)[C@H](Cc1ccc(B(O)O)cc1)NC(=O)[C@H](Cc1ccc(O)cc1)NC(=O)[C@H](Cc1ccc(B(O)O)cc1)NC(=O)[C@H](Cc1ccc(B(O)O)cc1)NC(=O)[C@H](Cc1ccc(O)cc1)NC(=O)[C@@H](N)Cc1ccc(B(O)O)cc1)C(=O)N[C@@H](CO)C(=O)N[C@@H](Cc1ccc(O)cc1)C(=O)O (H-[Phe(4-B(OH)2)]Y[Phe(4-B(OH)2)][Phe(4-B(OH)2)]Y[Phe(4-B(OH)2)]NKSY-OH) |  |  | 
3.3 | NCCCC[C@H](NC(=O)[C@H](CCCCN)NC(=O)[C@H](CCCCNC(=O)c1ccc(B(O)O)cc1)NC(=O)[C@H](CCCCNC(=O)[C@H](Cc1ccc(B(O)O)cc1)NC(=O)[C@H](CCCCN)NC(=O)[C@@H](N)CCCCNC(=O)c1ccc(B(O)O)cc1)NC(=O)[C@H](Cc1ccc(B(O)O)cc1)NC(=O)[C@H](CCCCN)NC(=O)[C@@H](N)CCCCNC(=O)c1ccc(B(O)O)cc1)C(=O)N[C@@H](Cc1ccc(O)cc1)C(=O)O (H-K(Benzoyl(4-B(OH)2))K[Phe(4-B(OH)2)]K(X4)K(Benzoyl(4-B(OH)2))KKY-OH) | inactive | Active | 
26.8 | C[C@@H](O)[C@H](NC(=O)[C@H](Cc1ccc(B(O)O)cc1)NC(=O)[C@H](CCCCNC(=O)[C@H](CCCCNC(=O)c1ccc(B(O)O)cc1)NC(=O)[C@H](CCCCN)NC(=O)[C@@H](N)CCCCN)NC(=O)[C@H](CCCCNC(=O)c1ccc(B(O)O)cc1)NC(=O)[C@H](CCCCN)NC(=O)[C@@H](N)CCCCN)C(=O)N[C@@H](CO)C(=O)N[C@@H](Cc1ccc(O)cc1)C(=O)O (H-KKK(Benzoyl(4-B(OH)2))K(X2)[Phe(4-B(OH)2)]TSY-OH) | inactive | Active | 
8.7 | NCCCC[C@H](NC(=O)[C@H](CC(N)=O)NC(=O)[C@H](CCCCNC(=O)[C@H](Cc1ccc(B(O)O)cc1)NC(=O)[C@H](Cc1ccc(O)cc1)NC(=O)[C@@H](N)Cc1ccc(B(O)O)cc1)NC(=O)[C@H](Cc1ccc(B(O)O)cc1)NC(=O)[C@H](Cc1ccc(O)cc1)NC(=O)[C@@H](N)Cc1ccc(B(O)O)cc1)C(=O)N[C@@H](CO)C(=O)N[C@@H](Cc1ccc(O)cc1)C(=O)O (H-[Phe(4-B(OH)2)]Y[Phe(4-B(OH)2)]K(X1)NKSY-OH) | Active |  | Activity [5]: Non-Toxic; Selectivity ratio [6]: 3; Activity [7]: inactive; inhibition [8]: Dose-dependent effect; IC50 ([8]; Human immunodeficiency virus 1, NL4-3, U-87 MG, 96 h): 5 µM; viability at 24 h, 10 µM [9]: > 80%; inhibition [4]: Active; Kd [10]: 26.4 µM; Kd [11]: 4.6 µM; Kd [12]: 5.2 µM; Activity [13]: Active; inhibition at 10 µM ([2]; Human immunodeficiency virus 1, NL4-3, in Primates): 70%; Activity [14]: inactive; Activity [15]: inactive; Activity [16]: Dose-dependent effect; Activity [17]: inactive
17.7 | NCCCC[C@H](NC(=O)[C@H](CC(N)=O)NC(=O)[C@H](CCCCN)NC(=O)[C@H](Cc1ccc(B(O)O)cc1)NC(=O)[C@H](Cc1ccc(O)cc1)NC(=O)[C@@H](N)Cc1ccc(B(O)O)cc1)C(=O)N[C@@H](CO)C(=O)N[C@@H](Cc1ccc(O)cc1)C(=O)O (H-[Phe(4-B(OH)2)]Y[Phe(4-B(OH)2)]KNKSY-OH) |  |  | 
